Several values for one entry are separate records, joined by “and”; a condition that tells them apart may be missing. Identical values can stand only once.
Tests used:
Type in all cases: toxicity, cell-based
[1] = tested on: Fibroblast; assay: Multiplex assay against human fibroblast; settings: 10 µM, compound concentration 10 uM
Outline: (§1)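 Tubulin, mitochondrial-mass and membrane-permeability phenotypes are per cents of healthy-nucleus cells. Cells were gated by CellPathfinder machine learning into Hoechst high-intensity objects or normal cells, normal cells into healthy, pyknosed or fragmented nuclei, and pyknosed cells into mitotic or apoptotic. Before that, live cells stained at seeding with Hoechst33342, BioTracker Green Microtubule Cytoskeleton Dye, MitoTracker Red and Annexin V Alexa Fluor 680 were imaged on a CQ1 microscope at 37°C and 5% CO2 after compound addition.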

[2] = tested on: HEK-293T; assay: Multiplex assay against HEK293T; settings: human, 10 µM, compound concentration 10 uM; outline: as §1;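 as to Population Tubulin-Different-Phenotype (%): share of the cells with healthy nuclei that show this phenotype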
[3] = tested on: Fibroblast; assay: Incucyte cell viability with human fibroblast; settings: 10 µM, compound concentration 10 uM; also: filed as whole numbers so only -1 and 0 and 1 occur
[4] = tested on: U2OS; assay: Multiplex assay against U2OS; settings: human, 10 µM, compound concentration 10 uM; outline: as §1
[5] = tested on: U2OS; assay: Incucyte cell viability with U2OS; settings: human, 10 µM, compound concentration 10 uM; also: filed as whole numbers so only -1 and 0 and 1 occur
[6] = tested on: HEK-293T; assay: Incucyte cell viability with HEK293T; settings: human, 10 µM, compound concentration 10 uM; also: filed as whole numbers so only -1 and 0 and 1 occur
[7] = 6 h, replicate number 1, timepoint 6 hours
[8] = 12 h, replicate number 1, timepoint 12 hours
[9] = 18 h, replicate number 1, timepoint 18 hours
[10] = 24 h, replicate number 1, timepoint 24 hours

Cn1c(-c2csc(C3CCN(CC4=NC5N=CC=CC5N4)CC3)n2)nc2ccccc21 (configuration not stated) [BAY-070]
Population Apoptotic (%) ([1]; 12 h, replicate 1): 66% and 86%
Population Fragmented Nuclei (%) ([1]; 12 h, replicate 1): 30% and 26%
Population Healthy Nuclei (%) ([1]; 12 h, replicate 1): 53% and 58%
Population Hoechst High Intensity Objects (%) ([1]; 12 h, replicate 1): 11% and 14%
Population Membrane Permeable-Phenotype (%) ([1]; 12 h, replicate 1): 12% and 9%
Population Mitochondria Different-Phenotype (%) ([1]; 12 h, replicate 1): 4%
Population Mitotic Cells (%) ([1]; 12 h, replicate 1): 33% and 13%
Population Normal (%) ([1]; 12 h, replicate 1): 88% and 85%
Population Pyknosed Nuclei (%) ([1]; 12 h, replicate 1): 15%
Total Cell Count ([1]; 12 h, replicate 1): 238 and 282
Population Fragmented Nuclei (%) ([1]; 12 h, replicate 2): 66% and 53%
Population Healthy Nuclei (%) ([1]; 12 h, replicate 2): 21% and 36%
Population Hoechst High Intensity Objects (%) ([1]; 12 h, replicate 2): 33% and 37%
Population Membrane Permeable-Phenotype (%) ([1]; 12 h, replicate 2): 36% and 29%
Population Normal (%) ([1]; 12 h, replicate 2): 66% and 62%
Population Pyknosed Nuclei (%) ([1]; 12 h, replicate 2): 11% and 10%
Total Cell Count ([1]; 12 h, replicate 2): 77 and 75
Population Apoptotic (%) ([1]; 24 h, replicate 1): 51% and 62%
Population Fragmented Nuclei (%) ([1]; 24 h, replicate 1): 23% and 16%
Population Healthy Nuclei (%) ([1]; 24 h, replicate 1): 61% and 67%
Population Hoechst High Intensity Objects (%) ([1]; 24 h, replicate 1): 10% and 13%
Population Membrane Permeable-Phenotype (%) ([1]; 24 h, replicate 1): 9% and 8%
Population Mitotic Cells (%) ([1]; 24 h, replicate 1): 48% and 37%
Population Normal (%) ([1]; 24 h, replicate 1): 89% and 86%
Population Pyknosed Nuclei (%) ([1]; 24 h, replicate 1): 15% and 16%
Total Cell Count ([1]; 24 h, replicate 1): 222 and 285
Population Fragmented Nuclei (%) ([1]; 24 h, replicate 2): 65% and 57%
Population Healthy Nuclei (%) ([1]; 24 h, replicate 2): 23% and 30%
Population Hoechst High Intensity Objects (%) ([1]; 24 h, replicate 2): 41% and 29%
Population Membrane Permeable-Phenotype (%) ([1]; 24 h, replicate 2): 30% and 22%
Population Mitotic Cells (%) ([1]; 24 h, replicate 2): 100% and 42%
Population Normal (%) ([1]; 24 h, replicate 2): 58% and 70%
Population Pyknosed Nuclei (%) ([1]; 24 h, replicate 2): 11%
Population Tubulin-Different-Phenotype (%) ([1]; 24 h, replicate 2): 40% and 50%
Total Cell Count ([1]; 24 h, replicate 2): 74 and 84
Population Apoptotic (%) ([2]; 12 h, replicate 1): 19% and 14%
Population Fragmented Nuclei (%) ([2]; 12 h, replicate 1): 25% and 9%
Population Healthy Nuclei (%) ([2]; 12 h, replicate 1): 48% and 56%
Population Hoechst High Intensity Objects (%) ([2]; 12 h, replicate 1): 16% and 14%
Population Membrane Permeable-Phenotype (%) ([2]; 12 h, replicate 1): 5% and 3%
Population Mitochondria Different-Phenotype (%) ([2]; 12 h, replicate 1): 5% and 8%
Population Mitotic Cells (%) ([2]; 12 h, replicate 1): 80% and 85%
Population Normal (%) ([2]; 12 h, replicate 1): 83% and 85%
Population Pyknosed Nuclei (%) ([2]; 12 h, replicate 1): 26% and 33%
Population Tubulin-Different-Phenotype (%) ([2]; 12 h, replicate 1): 7% and 10%
Total Cell Count ([2]; 12 h, replicate 1): 591 and 756
Population Apoptotic (%) ([2]; 12 h, replicate 2): 15% and 10%
Population Fragmented Nuclei (%) ([2]; 12 h, replicate 2): 3% and 6%
Population Healthy Nuclei (%) ([2]; 12 h, replicate 2): 82% and 88%
Population Hoechst High Intensity Objects (%) ([2]; 12 h, replicate 2): 5% and 2%
Population Membrane Permeable-Phenotype (%) ([2]; 12 h, replicate 2): 1%
Population Mitochondria Different-Phenotype (%) ([2]; 12 h, replicate 2): 21%
Population Mitotic Cells (%) ([2]; 12 h, replicate 2): 84% and 89%
Population Normal (%) ([2]; 12 h, replicate 2): 94% and 97%
Population Tubulin-Different-Phenotype (%) ([2]; 12 h, replicate 2): 14% and 5%
Total Cell Count ([2]; 12 h, replicate 2): 1063 and 1470
Population Apoptotic (%) ([2]; 24 h, replicate 1): 15% and 24%
Population Fragmented Nuclei (%) ([2]; 24 h, replicate 1): 10% and 21%
Population Healthy Nuclei (%) ([2]; 24 h, replicate 1): 63% and 62%
Population Hoechst High Intensity Objects (%) ([2]; 24 h, replicate 1): 9% and 10%
Population Membrane Permeable-Phenotype (%) ([2]; 24 h, replicate 1): 6%
Population Mitochondria Different-Phenotype (%) ([2]; 24 h, replicate 1): 7% and 4%
Population Mitotic Cells (%) ([2]; 24 h, replicate 1): 84% and 75%
Population Normal (%) ([2]; 24 h, replicate 1): 90% and 89%
Population Pyknosed Nuclei (%) ([2]; 24 h, replicate 1): 25% and 16%
Total Cell Count ([2]; 24 h, replicate 1): 694 and 578
Population Apoptotic (%) ([2]; 24 h, replicate 2): 9% and 17%
Population Fragmented Nuclei (%) ([2]; 24 h, replicate 2): 14% and 5%
Population Healthy Nuclei (%) ([2]; 24 h, replicate 2): 83% and 87%
Population Hoechst High Intensity Objects (%) ([2]; 24 h, replicate 2): 2% and 5%
Population Membrane Permeable-Phenotype (%) ([2]; 24 h, replicate 2): 5%
Population Mitochondria Different-Phenotype (%) ([2]; 24 h, replicate 2): 1% and 11%
Population Mitotic Cells (%) ([2]; 24 h, replicate 2): 90% and 82%
Population Normal (%) ([2]; 24 h, replicate 2): 97% and 94%
Total Cell Count ([2]; 24 h, replicate 2): 2202 and 1248
Growth Rate ([3]; 0 h, replicate number 2, timepoint 0 hours): 1
Growth Rate [3, 7]: 0
Growth Rate [3, 8]: 1
Growth Rate [3, 9]: 1
Growth Rate [3, 10]: 1
Population Fragmented Nuclei (%) ([4]; 12 h, replicate 1): 2% and 3%
Population Healthy Nuclei (%) ([4]; 12 h, replicate 1): 90%
Population Hoechst High Intensity Objects (%) ([4]; 12 h, replicate 1): 5% and 3%
Population Membrane Permeable-Phenotype (%) ([4]; 12 h, replicate 1): 6%
Population Mitochondria Different-Phenotype (%) ([4]; 12 h, replicate 1): 10%
Population Mitotic Cells (%) ([4]; 12 h, replicate 1): 91% and 70%
Population Normal (%) ([4]; 12 h, replicate 1): 94% and 96%
Population Pyknosed Nuclei (%) ([4]; 12 h, replicate 1): 6% and 11%
Population Tubulin-Different-Phenotype (%) ([4]; 12 h, replicate 1): 22% and 8%
Total Cell Count ([4]; 12 h, replicate 1): 183 and 214
Population Fragmented Nuclei (%) ([4]; 12 h, replicate 2): 13% and 7%
Population Healthy Nuclei (%) ([4]; 12 h, replicate 2): 84% and 89%
Population Hoechst High Intensity Objects (%) ([4]; 12 h, replicate 2): 12% and 13%
Population Membrane Permeable-Phenotype (%) ([4]; 12 h, replicate 2): 19% and 8%
Population Mitochondria Different-Phenotype (%) ([4]; 12 h, replicate 2): 21% and 25%
Population Mitotic Cells (%) ([4]; 12 h, replicate 2): 100% and 66%
Population Normal (%) ([4]; 12 h, replicate 2): 87% and 86%
Population Pyknosed Nuclei (%) ([4]; 12 h, replicate 2): 2%
Population Tubulin-Different-Phenotype (%) ([4]; 12 h, replicate 2): 19% and 34%
Total Cell Count ([4]; 12 h, replicate 2): 96 and 145
Population Apoptotic (%) ([4]; 24 h, replicate 1): 50% and 40%
Population Fragmented Nuclei (%) ([4]; 24 h, replicate 1): 5% and 3%
Population Healthy Nuclei (%) ([4]; 24 h, replicate 1): 88% and 92%
Population Hoechst High Intensity Objects (%) ([4]; 24 h, replicate 1): 3% and 2%
Population Membrane Permeable-Phenotype (%) ([4]; 24 h, replicate 1): 10%
Population Mitochondria Different-Phenotype (%) ([4]; 24 h, replicate 1): 17% and 14%
Population Mitotic Cells (%) ([4]; 24 h, replicate 1): 50% and 60%
Population Normal (%) ([4]; 24 h, replicate 1): 96% and 97%
Population Pyknosed Nuclei (%) ([4]; 24 h, replicate 1): 6% and 3%
Population Tubulin-Different-Phenotype (%) ([4]; 24 h, replicate 1): 15% and 30%
Total Cell Count ([4]; 24 h, replicate 1): 265 and 259
Population Apoptotic (%) ([4]; 24 h, replicate 2): 20% and 33%
Population Fragmented Nuclei (%) ([4]; 24 h, replicate 2): 7% and 6%
Population Healthy Nuclei (%) ([4]; 24 h, replicate 2): 87% and 84%
Population Hoechst High Intensity Objects (%) ([4]; 24 h, replicate 2): 12%
Population Mitochondria Different-Phenotype (%) ([4]; 24 h, replicate 2): 25% and 27%
Population Mitotic Cells (%) ([4]; 24 h, replicate 2): 80% and 66%
Population Normal (%) ([4]; 24 h, replicate 2): 87%
Population Pyknosed Nuclei (%) ([4]; 24 h, replicate 2): 5% and 8%
Population Tubulin-Different-Phenotype (%) ([4]; 24 h, replicate 2): 19% and 39%
Total Cell Count ([4]; 24 h, replicate 2): 108 and 180
Growth Rate ([5]; 0 h, replicate number 1, timepoint 0 hours): 0
Growth Rate [5, 7]: 0
Growth Rate [5, 8]: 1
Growth Rate [5, 9]: 0
Growth Rate ([5]; 18 h, replicate number 2, timepoint 18 hours): 1
Growth Rate [5, 10]: 1
Growth Rate ([5]; 24 h, replicate number 2, timepoint 24 hours): 0
Growth Rate [6, 7]: 0
Growth Rate [6, 8]: 0
Growth Rate [6, 9]: 0
Growth Rate [6, 10]: 0
